From PubChem BioAssay
Compounds with a hit are over-represented: about 0.79% of the library has one in this group of screens.
mIAP activ: increases mouse intestinal alkaline phosphatase activity; AID 2805; muIAP, CDP-Star luminescence, 30 min; stronger effect = higher value; 1 = vehicle-only enzyme signal, 0 = enzyme-free wells; activation factor at 10 µM; 330,000 tested, 0.24% active;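 active means activation factor of at least 2 at 20 µM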
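Assay system: mouse IAP enzyme; Reagent: CDP-Star chemiluminescent phosphatase substrate; Compound: DMSO-dissolved test compounds; Incubation: 30 min, room temperature; Technique: luminescence from enzymatic CDP-Star hydrolysis; Controls: DMSO-only wells and no-enzyme negative control.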
mIAP inh: blocks mouse intestinal alkaline phosphatase. purified mouse IAP, CDP-Star luminescence, 30 min. inhibition, % at 10 µM. 330,000 tested, 0.2% active. AID 2806;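 active means inhibition of at least 40% at 10 µM in the primary screen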
hIAP act: increases human intestinal alkaline phosphatase activity; P09923; purified human IAP, CDP-Star luminescence, 30 min; stronger effect = higher value; 1 = vehicle-only enzyme, 0 = enzyme-free background; activation factor at 10 µM; 330,000 tested, 0.16% active; AID 2524;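 active means activation factor of the enzyme at least 2-fold when tested at 20 µM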
Target sequence (P09923 whole entry, looked up): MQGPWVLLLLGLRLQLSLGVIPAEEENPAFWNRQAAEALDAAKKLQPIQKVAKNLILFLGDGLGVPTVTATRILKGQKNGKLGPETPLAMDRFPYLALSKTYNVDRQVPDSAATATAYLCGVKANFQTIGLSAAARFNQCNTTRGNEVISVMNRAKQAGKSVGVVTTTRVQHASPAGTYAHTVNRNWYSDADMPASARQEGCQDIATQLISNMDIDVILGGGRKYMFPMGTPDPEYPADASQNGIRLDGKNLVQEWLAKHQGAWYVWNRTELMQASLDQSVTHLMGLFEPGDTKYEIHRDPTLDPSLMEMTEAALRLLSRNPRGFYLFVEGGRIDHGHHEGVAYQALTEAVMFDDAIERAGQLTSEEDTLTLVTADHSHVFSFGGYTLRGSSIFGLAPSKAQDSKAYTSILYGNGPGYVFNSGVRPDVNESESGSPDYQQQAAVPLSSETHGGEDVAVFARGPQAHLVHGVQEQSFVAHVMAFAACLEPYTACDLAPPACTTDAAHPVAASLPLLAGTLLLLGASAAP
hIAP block: blocks human intestinal alkaline phosphatase | purified IAP, CDP-Star luminescence, 30 min | AID 2544 | inhibition, % at 10 µM | 330,000 tested, 0.12% active | P09923;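 active means inhibition reaching a set limit with compound at 10 µM in the primary screen, cut at about 35% in these data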
bIAP act: intestinal alkaline phosphatase (bovine) activation; purified bovine IAP, CDP-star luminescence, 30 min; stronger effect = higher value; fold of DMSO-control signal, blank-subtracted; activation factor at 20 µM; AID 1016; 200,000 tested, 0.17% active;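 active means activation factor of 2 or more at 20 µM, a signal rise over negative controls twice the positive control's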
bIAP inhibitor: blocks bovine intestinal alkaline phosphatase activity. purified bovine IAP, CDP-star luminescence, 30 min. inhibition, % at 20 µM. 190,000 tested, under 10 active. AID 1019;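 active means over 50% inhibition of intestinal alkaline phosphatase at 20 µM in the single-dose screen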
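Assay system: bovine IAP enzyme; medium: DEA buffer 100 mM, pH 9.8, with MgCl2 1.0 mM, ZnCl2 0.02 mM; doses: 20 µM single dose; incubation: enzyme reaction for 30 min at room temperature; detection: CDP-star luminescence signal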
hIAP act confirm: human IAP activation confirmation; shares compounds with hIAP act; purified IAP, CDP-Star luminescence, 30 min; stronger effect = lower value; activation (%Activity, negative = activation), % at 8.3 µM; 880 tested, 10% active; AID 434926;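 active means at least twofold enzyme activation in any of six single-dose repeats, which the averaged readout prints as negative percent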
mIAP inh conf: mouse IAP inhibition confirmation; shares compounds with mIAP inh; purified mouse IAP, CDP-Star luminescence, 30 min; inhibition, % at 10 µM; 11,000 tested, 4.7% active;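 active means inhibition of at least 40% at 10 µM in either of the two replicates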
A number is an active result; 0 = inactive; - = no result shown.

SMILES	mIAP activ	mIAP inh	hIAP act	hIAP block	bIAP act	bIAP inhibitor	hIAP act confirm	others
COc1ccc(CN2CCC(n3nccc3NC(=O)CCOc3ccccc3)CC2)cc1C	0	0	0	0	-	-	-
NC(=S)NNC(=O)COc1ccccc1O	0	0	2.1	0	-	-	0
C#CCOCCOCCOCCNc1nc(N2CCN(C(=O)CCCCCCCCCCNC(=O)Cn3cc(C[C@@H](C)O)nn3)CC2)nc(N2CCN(C(=O)CCCCCCCCCCNC(=O)[C@H](CCCCN)n3cc(CCCC(=O)O)nn3)CC2)n1	0	0	0	0	-	-	-
CCCCCCCC(=O)Oc1ccc(C(=O)Nc2cc(C)on2)cc1	0	0	0	0	-	-	-
CCN(CC)C(=O)C(=O)N/N=C/c1ccc(Cl)cc1Cl	0	0	2.1	0	0	0	0
O=C1/C(=C\c2cccc(O)c2O)SC(=S)N1Cc1ccccc1	0	41.0	0	44.8	-	-	0	mIAP inh conf=63.3
CCC(Oc1ccc(Br)cc1)C(=O)N1CCN(c2ncccn2)CC1 (stereo unspecified)	0	0	0	0	-	-	-
O=C(Cc1cccc2ccccc12)NCCOc1ccccc1F	0	0	0	0	0	0	-
Cc1[nH]n(-c2nc(-c3ccccc3)cc(=O)[nH]2)c(=O)c1CCO	0	0	0	62.1	0	0	0
O=C1CC(=O)N(Cc2cccs2)C(=O)N1	0	0	0	0	0	0	-
Cc1cccc2cc(/C=N/NC(=O)c3ccccc3O)c(Cl)nc12	0	0	0	0	0	0	-
Cc1ccc(-n2ncc3c(NNC(=O)Cc4ccccc4)ncnc32)cc1	0	0	2.21	0	0	0	0
Cn1nnnc1SCC(=O)Nc1ccccc1-c1ccccc1	0	0	0	38	0	0	0
O=C(CCl)Nc1nc(-c2ccco2)c(-c2ccco2)s1	0	76.8	0	0	0	0	-	mIAP inh conf=73.9
O=C(N[C@H]1C/C=C\C[C@@H](CC(=O)N(CCO)Cc2ccccc2)C(=O)NC[C@H](c2ccccc2)OC1=O)OCC1c2ccccc2-c2ccccc21	0	0	0	0	-	-	-
COc1cc(NC(=O)C(=O)NNC(=O)C2CCCCC2)c(OC)cc1Cl	0	0	0	0	0	0	-
O=C(COC(=O)Cn1cnc2ccccc2c1=O)Nc1cc(Cl)ccc1[N+](=O)[O-]	-	-	-	-	0	0	-
CC(C)c1ccc(NC(=O)C2CC(=O)Nc3nc4ccccc4n32)cc1 (stereo unspecified)	2.89	0	2.37	0	-	-	0	mIAP inh conf=0
Cc1cc(S(=O)(=O)NCC(c2ccc(F)cc2)N2CCN(C)CC2)ccc1F (stereo unspecified)	0	0	0	0	-	-	-
Cc1nnc(SCC(=O)c2c[nH]c3ccccc23)n1C1CC1	0	0	0	0	-	-	-
Cn1c(=O)[nH]c(=O)c2c1nc(Br)n2CC(O)COc1ccc(Cl)cc1 (stereo unspecified)	0	0	0	0	0	0	-
O=C(/C=C/c1ccco1)NC(=S)NNC(=O)c1ccco1	0	49.2	0	0	0	0	-	mIAP inh conf=54.3
Cc1ccc(C(=O)Nc2cccc3cccnc23)cc1C	0	0	0	0	-	-	-
O=c1c(O[C@@H]2O[C@H](CO)[C@@H](O)[C@H](O)[C@H]2O)c(-c2ccc(O)c(O)c2)oc2cc(O)cc(O)c12	0	54.9	0	57.3	0	0	0	mIAP inh conf=57.9
CC(C)Cn1c(C23CC4CC(CC(C4)C2)C3)n[nH]c1=S	0	0	0	0	-	-	-
SMILES	mIAP activ	mIAP inh	hIAP act	hIAP block	bIAP act	bIAP inhibitor	hIAP act confirm	others
COc1ccc(NC(=O)c2ccc(NC(=O)CN3CCN(c4ccccc4)CC3)cc2)cc1	0	0	0	0	-	-	-
O=C(NCc1ccccn1)C(=O)N/N=C/c1ccccc1O	0	0	2.98	0	-	-	0
CC(=O)Nc1ccc2c(c1)N(S(=O)(=O)c1cccs1)CCC2	0	0	0	0	-	-	-
CCOC(=O)C1CCCN(C(=S)Nc2cccc(Cl)c2C)C1 (stereo unspecified)	0	0	0	0	0	0	-
CC(C)(C)NC(=O)c1ccc2c(c1)C1C3CCC(C3)C1C(c1ccccc1)N2 (stereo unspecified)	0	0	0	0	0	0	-
COc1cc(OC)cc(C(=O)NNC(=O)C(=O)Nc2cc(OC)c(Cl)cc2OC)c1	0	0	0	39	-	-	0
COc1ccc(CN2C3CCCC2CC(NC(=O)Nc2ccccc2)C3)cc1 (stereo unspecified)	5.3	0	0	0	0	0	-	mIAP inh conf=0
CSc1ccc(/C=C/C(=O)OCC(=O)NC2CC2)cc1	0	0	0	0	-	-	-
Cc1cc(O)c2c(c1)C(=O)c1cc(O)cc(O)c1C2=O	0	0	0	0	-	-	-
CCc1occc(=O)c1Oc1cc(NN2CCCCC2)c([N+](=O)[O-])cc1[N+](=O)[O-]	0	0	0	42	-	-	0
CCO[C@@H]1OC(C(=O)NCc2nc3ccccc3[nH]2)=C[C@H](c2coc3ccccc3c2=O)[C@H]1CCCO	0	0	0	0	-	-	-
Cc1ccc(C)c(CN2CCC(n3nccc3NC(=O)CCCc3ccccc3)CC2)c1	2.4	0	2.6	0	-	-	0	mIAP inh conf=0
CN(C)c1ccc2nc3c(=O)[nH]c(=O)nc-3n(CC(O)C(O)C(O)CO)c2c1 (stereo unspecified)	0	41.0	0	51.7	-	-	-87.3	mIAP inh conf=46.2
CC(Cc1ccc(Cl)cc1)N1CCC(n2nccc2NC(=O)C2CCCC2)CC1 (stereo unspecified)	0	0	2.28	0	-	-	0
O=C(N/N=C/c1ccc(O)cc1O)C(=O)N/N=C/c1ccc(O)cc1O	0	53.5	2.28	0	-	-	0	mIAP inh conf=67.3
CSc1nnc(C2CCN(CC(=O)Nc3ccccc3N3CCOCC3)CC2)n1C(C)C	0	0	0	0	-	-	-
COc1ccc(C(=O)NC(=S)Nc2nc(-c3ccc(OC)c(Br)c3)cs2)cc1Br	0	0	0	38.0	-	-	0
O=c1oc2ccccc2c2oc3cc(O)c(O)cc3c12	0	58.2	0	70.3	-	-	0	mIAP inh conf=67.2
CCOC(=O)C1=C(N)n2c(s/c(=C/c3ccco3)c2=O)=C(C(=O)OC)C1c1ccco1 (stereo unspecified)	-	-	-	-	0	0	-
O=C(Nc1cccc(-c2cccc(Cl)c2)c1)C1CCN(Cc2ccon2)CC1	2.33	0	2.01	0	-	-	0	mIAP inh conf=0
COc1cccc(/C=N/NC(=O)c2cc(-c3cccn3C)n[nH]2)c1O	0	0	2.4	0	0	0	0
COc1ccc(NC(=O)CN2C(=O)COc3ccc(S(=O)(=O)N4CCCCCC4)cc32)cc1	0	0	0	37	-	-	0
O=C1CC(c2ccc(O)c(O)c2)Oc2cc(O)cc(O)c21 (stereo unspecified)	0	56.2	0	44.2	-	-	0	mIAP inh conf=52.6
CCOCCCNC(=O)CCC(=O)NNc1nc2ccccc2c2nc(C)nn12	0	0	3.1	0	0	0	0
COc1ccc(Br)cc1/C=c1\sc2nc(-c3ccco3)nn2c1=O	0	60.1	0	0	0	0	-	mIAP inh conf=70.1
COc1ccc(CNC(=O)C(CCSC)NS(=O)(=O)c2ccccc2F)cc1 (stereo unspecified)	0	0	0	0	0	0	-
